# Experimental data reported in ChEMBL document CHEMBL3872205, “Design, synthesis and evaluation of novel potent angiotensin II receptor 1 antagonists” (Eur J Med Chem, 2016).
# Columns and labels:
# [1] = Half life in Wistar rat plasma at 10 mg/kg, po by HPLC analysis; format: ADME, organism-based
# [2] = MRT (0 to 72 hrs) in Wistar rat lung at 10 mg/kg, po by HPLC analysis; format: ADME, organism-based
# In short: (§1)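 Male Wistar rats (180 ± 20 g) received a single oral dose of 10, 15 or 30 mg/kg. Tissues were collected at 0, 0.5, 1, 2, 4, 6, 8, 12, 24, 48 and 72 h (n = 6 per point). Samples of 0.25 g were rinsed, then homogenized in saline (0.25 g/1 mL) and centrifuged at 10,000 × g. Supernatant was methanol-extracted, dried under nitrogen at 50 °C and reconstituted in methanol. Analysis was by C18 HPLC (acetonitrile 60% / water 40%, 1.0 mL/min).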
# [3] = MRT (0 to 72 hrs) in Wistar rat brain at 15 mg/kg, po by HPLC analysis; format: ADME, organism-based
# In short: (§2)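 Tissue distribution in male Wistar rats given oral 10, 15 or 30 mg/kg; heart, liver, spleen, lung, kidney and brain collected predose and 0.5–72 h post-dose (n = 6 per time). Tissue rinsed in saline, homogenised 0.25 g/1 mL saline, methanol extraction, dried under nitrogen, reconstituted in methanol. Analysis by reverse-phase C18 HPLC, acetonitrile/water 60:40, 1.0 mL/min, ambient temperature.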
# [4] = MRT (0 to infinity) in Wistar rat brain at 10 mg/kg, po by HPLC analysis; format: ADME, organism-based; in short: as §1
# [5] = MRT (0 to infinity) in Wistar rat plasma at 10 mg/kg, po by HPLC analysis; format: ADME, organism-based
# In short: (§3)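 Male Wistar rats (180 ± 20 g), 6 per dose group, each given a single oral dose. Blood was drawn by retro-orbital puncture into heparin at predose and at 0.5, 1, 2, 4, 6, 8, 12, 24, 48 and 72 h, then spun at 4000 × g and 4 °C. Plasma with internal standard was acetonitrile-precipitated, filtered and run on reverse-phase C18 HPLC (0.02 mol/L KH2PO4 55% / acetonitrile 45%, 1.0 mL/min). Calibration standards were 0.1–10 µg/mL, fitted by peak-height ratio with 1/conc² weighting.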
# [6] = Cmax in Wistar rat lung at 10 mg/kg, po by HPLC analysis; format: ADME, organism-based; design: dose 10 mg/kg, route oral; in short: as §2
# [7] = AUC (0 to 72 hrs) in Wistar rat Heart at 10 mg/kg, po by HPLC analysis; format: ADME, organism-based; design: time < 72 hr, dose 10 mg/kg, route oral
# In short: (§4)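 Wistar rats (180 ± 20 g) were dosed orally at 10, 15 or 30 mg/kg. Heart, liver, spleen, lung, kidney and brain were collected at 0–72 h (n = 6 per point). Tissue was rinsed, blotted and homogenized in saline (0.25 g/1 mL), then spun at 10,000 × g. Supernatant was methanol-extracted, dried under nitrogen at 50 °C, reconstituted in methanol and run on C18 HPLC (acetonitrile 60%/water 40%, 1.0 mL/min).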
# [8] = Half life in Wistar rat liver at 15 mg/kg, po by HPLC analysis; format: ADME, organism-based; in short: as §2
# [9] = AUC (0 to infinity) in Wistar rat spleen at 30 mg/kg, po by HPLC analysis; format: ADME, organism-based; design: dose 30 mg/kg, route oral, time infinity; in short: as §4
# [10] = Cmax in Wistar rat heart at 15 mg/kg, po by HPLC analysis; format: ADME, organism-based; design: dose 15 mg/kg, route oral; in short: as §2
# [11] = MRT (0 to infinity) in Wistar rat brain at 30 mg/kg, po by HPLC analysis; format: ADME, organism-based; in short: as §1
# [12] = Tmax in Wistar rat kidney at 10 mg/kg, po by HPLC analysis; format: ADME, organism-based; in short: as §1
# [13] = AUC (0 to 72 hrs) in Wistar rat spleen at 30 mg/kg, po by HPLC analysis; format: ADME, organism-based; design: dose 30 mg/kg, time < 72 hr, route oral; in short: as §4
# [14] = Half life in Wistar rat lung at 15 mg/kg, po by HPLC analysis; format: ADME, organism-based; in short: as §2
# [15] = Half life in Wistar rat kidney at 10 mg/kg, po by HPLC analysis; format: ADME, organism-based; in short: as §2
# [16] = Cmax in Wistar rat spleen at 30 mg/kg, po by HPLC analysis; format: ADME, organism-based; design: dose 30 mg/kg, route oral; in short: as §2
# [17] = AUC (0 to 72 hrs) in Wistar rat Heart at 15 mg/kg, po by HPLC analysis; format: ADME, organism-based; design: time < 72 hr, dose 15 mg/kg, route oral; in short: as §4
# [18] = AUC (0 to infinity) in Wistar rat brain at 15 mg/kg, po by HPLC analysis; format: ADME, organism-based; design: dose 15 mg/kg, time infinity, route oral; in short: as §4
# [19] = Tmax in Wistar rat liver at 15 mg/kg, po by HPLC analysis; format: ADME, organism-based; in short: as §1
# [20] = Half life in Wistar rat plasma at 30 mg/kg, po by HPLC analysis; format: ADME, organism-based
# [21] = Toxicity in ICR mouse assessed as mortality at 1500 mg/kg, ig after 2 weeks; format: organism-based; conditions: in vivo, po
# [22] = Half life in Wistar rat liver at 10 mg/kg, po by HPLC analysis; format: ADME, organism-based; in short: as §2
# [23] = Half life in Wistar rat Heart at 30 mg/kg, po by HPLC analysis; format: ADME, organism-based; in short: as §2
# [24] = AUC (0 to infinity) in Wistar rat Heart at 10 mg/kg, po by HPLC analysis; format: ADME, organism-based; design: dose 10 mg/kg, time infinity, route oral; in short: as §4
# [25] = Tmax in Wistar rat plasma at 30 mg/kg, po by HPLC analysis; format: ADME, organism-based; in short: as §3
# [26] = Cmax in Wistar rat liver at 15 mg/kg, po by HPLC analysis; format: ADME, organism-based; design: dose 15 mg/kg, route oral; in short: as §2
# [27] = AUC (0 to infinity) in Wistar rat kidney at 30 mg/kg, po by HPLC analysis; format: ADME, organism-based; design: dose 30 mg/kg, route oral, time infinity; in short: as §4
# [28] = Tmax in Wistar rat plasma at 15 mg/kg, po by HPLC analysis; format: ADME, organism-based; in short: as §3
# [29] = AUC (0 to infinity) in Wistar rat brain at 30 mg/kg, po by HPLC analysis; format: ADME, organism-based; design: dose 30 mg/kg, route oral, time infinity; in short: as §4
# [30] = AUC (0 to infinity) in Wistar rat plasma at 10 mg/kg, po by HPLC analysis; format: ADME, organism-based; design: dose 10 mg/kg, route oral, time infinity
# In short: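 Male Wistar rats (180 ± 20 g, n = 6 per group) got one oral dose. Heparinized blood was taken by retro-orbital puncture before dosing and at 0.5–72 h. Plasma was spun at 4000 × g, 4 °C, 10 min, spiked with internal standard and protein-precipitated with acetonitrile. Analysis was reverse-phase C18 HPLC (0.02 mol/L KH2PO4 55%/acetonitrile 45%, 1.0 mL/min). Calibration used 0.1–10 µg/mL, peak-height ratio, weighting concentration^-2.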
# [31] = AUC (0 to infinity) in Wistar rat kidney at 15 mg/kg, po by HPLC analysis; format: ADME, organism-based; design: dose 15 mg/kg, time infinity, route oral; in short: as §4
# [32] = Toxicity in ICR mouse assessed as mortality at 2343.75 mg/kg, ig after 2 weeks; format: organism-based; conditions: in vivo, po
# [33] = Half life in Wistar rat brain at 10 mg/kg, po by HPLC analysis; format: ADME, organism-based; in short: as §2
# [34] = Cmax in Wistar rat plasma at 30 mg/kg, po by HPLC analysis; format: ADME, organism-based; design: dose 30 mg/kg, route oral
# Rattus norvegicus = experiment: Antihypertensive activity in spontaneous hypertensive rat model assessed as reduction in mean blood pressure at 15 mg/kg, po after 4 hrs; format: functional
# In short: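 Male SHRs (250 ± 20 g) were randomized, 6 per group. Compound was suspended in 0.5% sodium carboxymethyl cellulose and given orally; vehicle-only negative control. Mean blood pressure was calculated as (SBP − DBP)/3 + DBP from systolic and diastolic readings over the time course. Data are mean ± SD, with p < 0.05 taken as significant.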
structure (smiles),measurement,setting,value
CCCCC1=NC2(CCCC2)C(=O)N1Cc1ccc2c(ccn2-c2ccccc2-c2nnn[nH]2)c1,half-life,[1],9.93 h
same,MRT last,[2],10.6 h
same,MRT last,[3],11.6 h
same,MRT inf,[4],8.1 h
same,MRT inf,[5],6.61 h
same,Cmax,[6],62.1 ng/mL
same,AUC(0-t) at 72 h,[7],825 ng·h/mL
same,half-life,[8],1.8 h
same,AUC(0-inf),[9],21000 ng·h/mL
same,Cmax,[10],283 ng/mL
same,MRT inf,[11],9.02 h
same,Tmax,[12],1.17 h
same,AUC(0-t) at 72 h,[13],18900 ng·h/mL
same,half-life,[14],2.46 h
same,half-life,[15],26.9 h
same,Cmax,[16],1880 ng/mL
same,AUC(0-t) at 72 h,[17],5840 ng·h/mL
same,AUC(0-inf),[18],1180 ng·h/mL
same,Tmax,[19],2 h
same,half-life,[20],9.93 h
same,mortality at 336 h,[21],50%
same,half-life,[22],2.33 h
same,half-life,[23],20.2 h
same,AUC(0-inf),[24],962 ng·h/mL
same,Tmax,[25],5 h
same,Cmax,[26],1230 ng/mL
same,AUC(0-inf),[27],29400 ng·h/mL
same,Tmax,[28],4.33 h
same,AUC(0-inf),[29],1790 ng·h/mL
same,AUC(0-inf),[30],6690 ng·h/mL
same,AUC(0-inf),[31],7690 ng·h/mL
same,mortality at 336 h,[32],80%
same,half-life,[33],2.73 h
same,Cmax,[34],5760 ng/mL
same,Activity,Rattus norvegicus,40.62 mmHg
